Measurements as given in ChEMBL document CHEMBL1649151, “Urinary bactericidal activity of Doripenem versus that of levofloxacin in patients with complicated urinary tract infections or pyelonephritis” (Antimicrob Agents Chemother, 2009).
≈ marks a conversion by molar mass, not a printed value.

How the values were obtained:
[1] = test system: Staphylococcus aureus; test: Antimicrobial activity against Staphylococcus aureus 2215767-9 B-S isolated from patient with pyelonephritis assessed as >3-log reduction in urinary bacterial titer after 24 hrs; type: functional, Urine
[2] = test system: Staphylococcus aureus; test: Antimicrobial activity against Staphylococcus aureus 2215767-9 B-S isolated from patient with pyelonephritis by Etest; type: functional
[3] = test system: Staphylococcus epidermidis; test: Antimicrobial activity against Staphylococcus epidermidis 1949822 B-J isolated from patient with pyelonephritis assessed as >3-log reduction in urinary bacterial titer after 24 hrs; type: functional, Urine
[4] = test system: Escherichia coli; test: Antimicrobial activity against Escherichia coli 1655646 A-Y isolated from patient with pyelonephritis assessed as >3-log reduction in urinary bacterial titer after 20 hrs; type: functional, Urine
How it was run: (§1)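 Urine was collected before dosing and on day 3 of i.v. therapy (steady state), in 4-h intervals from infusion start (0–4 to 20–24 h), stored at −80°C and sterile filtered. It was serially diluted twofold (1:0 to 1:131,072) in the patient's drug-free pre-dose urine. Microdilution used an inoculum of 1.0 x 10^6–9.5 x 10^6 CFU/ml, incubated 18 h at 37°C, then subcultured 24 h on blood agar. The endpoint was >99.9% kill, reported as reciprocal titer.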

[5] = test system: Pseudomonas aeruginosa; test: Antimicrobial activity against Pseudomonas aeruginosa 1821383 B-E isolated from patient with pyelonephritis assessed as >3-log reduction in urinary bacterial titer after 16 hrs; type: functional, Urine
[6] = test system: Staphylococcus epidermidis; test: Antimicrobial activity against Staphylococcus epidermidis 2297262-9 B-V isolated from patient with pyelonephritis assessed as >3-log reduction in urinary bacterial titer after 20 hrs; type: functional, Urine
[7] = test system: Escherichia coli; test: Antimicrobial activity against Escherichia coli 2297257 B-W isolated from patient with pyelonephritis assessed as urinary bactericidal titer
[8] = test system: Escherichia coli; test: Antimicrobial activity against Escherichia coli 2062717 B-P isolated from patient with pyelonephritis assessed as >3-log reduction in urinary bacterial titer after 16 hrs; type: functional, Urine
How it was run: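 Patient urine was collected on day 3 of i.v. therapy (steady state) over 4-h intervals after infusion start, stored at –80°C, and sterile filtered. It was twofold serially diluted (1:0 to 1:131,072) in the patient's own pre-dose drug-free urine, inoculated to 1.0 x 10^6–9.5 x 10^6 CFU/ml, and incubated for 18 h at 37°C. Subcultures were grown on blood agar for 24 h. The UBT is the reciprocal of the highest dilution giving >99.9% kill.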

[9] = test system: Escherichia coli; test: Antimicrobial activity against Escherichia coli 1780063 B-A isolated from patient with pyelonephritis assessed as >3-log reduction in urinary bacterial titer after 20 hrs; type: functional, Urine; how it was run: as §1
[10] = test system: Escherichia coli; test: Antimicrobial activity against Escherichia coli 1889645 B-I isolated from patient with pyelonephritis assessed as >3-log reduction in urinary bacterial titer after 16 hrs; type: functional, Urine
How it was run: (§2)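 Urine was collected on day 3 of i.v. therapy (steady state) over 4-h intervals from infusion start (0–4 to 20–24 h), stored at –80°C and sterile filtered. It was serially diluted twofold (1:0 up to 1:131,072) in the patient's own pre-dose drug-free urine. Microdilution used a final inoculum of 1.0 x 10^6 to 9.5 x 10^6 CFU/ml, incubated 18 h at 37°C in air. 10 µl was subcultured onto 5% blood Columbia agar for 24 h at 37°C. The bactericidal endpoint was >99.9% (>3-log) kill, reported as a reciprocal titer.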

[11] = test system: Escherichia coli; test: Antimicrobial activity against Escherichia coli 1889645 B-I isolated from patient with pyelonephritis assessed as >3-log reduction in urinary bacterial titer after 12 hrs; type: functional, Urine; how it was run: as §2
[12] = test system: Escherichia coli; test: Antimicrobial activity against Escherichia coli 1821385 B-C isolated from patient with pyelonephritis assessed as >3-log reduction in urinary bacterial titer after 24 hrs; type: functional, Urine; how it was run: as §2
[13] = test system: Staphylococcus haemolyticus; test: Antimicrobial activity against Staphylococcus haemolyticus 1949819 B-M isolated from patient with pyelonephritis assessed as >3-log reduction in urinary bacterial titer after 12 hrs; type: functional, Urine
[14] = test system: Escherichia coli; test: Antimicrobial activity against Escherichia coli 2062717 B-P isolated from patient with pyelonephritis assessed as >3-log reduction in urinary bacterial titer after 4 hrs; type: functional, Urine
[15] = test system: Staphylococcus haemolyticus; test: Antimicrobial activity against Staphylococcus haemolyticus 1949819 B-M isolated from patient with pyelonephritis by Etest; type: functional
[16] = test system: Escherichia coli; test: Antimicrobial activity against Escherichia coli 1821385 B-C isolated from patient with pyelonephritis assessed as >3-log reduction in urinary bacterial titer after 4 hrs; type: functional, Urine; how it was run: as §2

Structure (SMILES)	urinary bactericidal titer [1] [reciprocal titer]	MIC [2] [µg/mL]	urinary bactericidal titer [3] [reciprocal titer]	urinary bactericidal titer [4] [reciprocal titer]	urinary bactericidal titer [5] [reciprocal titer]	urinary bactericidal titer [6] [reciprocal titer]	urinary bactericidal titer [7] [reciprocal titer]	urinary bactericidal titer [8] [reciprocal titer]	urinary bactericidal titer [9] [reciprocal titer]	urinary bactericidal titer [10] [titer]	urinary bactericidal titer [11] [reciprocal titer]	urinary bactericidal titer [12] [reciprocal titer]	urinary bactericidal titer [13] [reciprocal titer]	urinary bactericidal titer [14] [reciprocal titer]	MIC [15] [µg/mL]	urinary bactericidal titer [16] [reciprocal titer]
C[C@H]1COc2c(N3CCN(C)CC3)c(F)cc3c(=O)c(C(=O)O)cn1c23.C[C@H]1COc2c(N3CCN(C)CC3)c(F)cc3c(=O)c(C(=O)O)cn1c23.O [LEVOFLOXACIN]	0	> 32	1	1024	128	2	–	–	–	–	–	–	–	–	–	–
C[C@@H](O)[C@H]1C(=O)N2C(C(=O)O)=C(S[C@@H]3CN[C@H](CNS(N)(=O)=O)C3)[C@H](C)[C@H]12 [DORIPENEM]	–	–	–	–	–	–	4096	512	4096	32800	131000	256	1024	32800	1 (≈ 2.38 µM)	4096
